Values after ≈ are worked out from the molar mass of the structure shown.

In series [1] the target is T1, Sphingosine 1-phosphate receptor 1 (Homo sapiens, UniProt P21453). Put plainly: Agonist activity at human S1P1 expressed in U2OS cells coexpressing eGFP assessed as receptor internalization after 1 hr by microscopic analysis. The class given is functional, cell-based. The method in brief: (§1)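 Human S1P1–eGFP fusion protein expressed in U2OS cells; agonism read as receptor internalization; EC50 derived, efficacy expressed relative to 1-(4-(6-benzylbenzofuran-2-yl)-3-fluorobenzyl)azetidine-3-carboxylic acid at 1.0 μM.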
T1 sequence (P21453 whole entry, the tested form may be a part): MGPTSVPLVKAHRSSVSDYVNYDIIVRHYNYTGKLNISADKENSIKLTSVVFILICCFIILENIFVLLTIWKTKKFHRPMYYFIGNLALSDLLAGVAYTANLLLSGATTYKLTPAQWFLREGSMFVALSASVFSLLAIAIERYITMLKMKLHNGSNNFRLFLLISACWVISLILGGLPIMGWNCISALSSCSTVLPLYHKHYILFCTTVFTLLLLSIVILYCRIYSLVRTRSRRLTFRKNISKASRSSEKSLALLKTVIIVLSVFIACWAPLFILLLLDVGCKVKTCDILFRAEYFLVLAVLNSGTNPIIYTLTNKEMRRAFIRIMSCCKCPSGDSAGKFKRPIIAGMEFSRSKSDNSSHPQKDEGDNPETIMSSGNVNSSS

Series [2] deals with T1, Sphingosine 1-phosphate receptor 1. Description: Agonist activity at human S1P1 expressed in U2OS cells coexpressing eGFP assessed as receptor internalization after 1 hr by microscopic analysis relative to 1-(4-(6-benzylbenzofuran-2-yl)-3-fluorobenzyl)azetidine-3-carboxylic acid. The class given is functional, cell-based. The method in brief: as §1
A short description of series [3]: Solubility of the compound in 0.01 M aqueous HCl. The class given is physicochemical.
The nature of series [4]: Solubility of the compound in phosphate buffer saline at pH 7.4. In kind it is physicochemical. The settings on record: phosphate buffered saline.
A short description of series [5]: Solubility of the compound in simulated intestinal fluid. In kind it is physicochemical.
Series [6] is described as follows: Apparent permeability across pig LLC-PK1 cells. In kind it is ADME, cell-based, Sus scrofa. In short, it runs like this:
(§2)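 Permeability across porcine proximal tubule LLC-PK1 cell monolayers; apparent permeability (Papp) and efflux ratio determined.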

Series [7] can be described thus: Intrinsic clearance in rat liver microsomes after 30 mins. In kind it is ADME, Microsome. To be noted: read-out: CLH.
Series [8] can be described thus: (§3) Plasma concentration in Lewis rat at 1 mg/kg, po at 24 hrs. The class given is ADME, organism-based. The arrangement: dose 1 mg/kg, route oral. The settings on record: Lewis, plasma. In short, it runs like this:
(§4)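 Female Lewis rats (N = 5/group) given one oral dose of 1 mg/kg (20% captisol, 1% HPMC, 1% pluronic F68, pH 2.1 with MSA); blood lymphocyte count and total plasma compound measured at 24 h; POC vs vehicle, ANOVA/Dunnett's test.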

Series [9] is described as follows: Efflux ratio of apparent permeability across pig LLC-PK1 cells. In kind it is ADME, cell-based, Sus scrofa. The method in brief:
as §2

The subject of another series is Rattus norvegicus. Put plainly: Immunosuppressive activity in Lewis rat assessed as change in peripheral lymphocyte count at 1 mg/kg, po after 24 hrs relative to vehicle treated control. The class given is functional. In short, it runs like this:
as §4

A further series has as its system Plasma. The description is as §3. Also noted: dose 1 mg/kg, route oral. To be noted: in vivo, 24 h, BLD = below limit of detection. The class given is ADME, organism-based. In short, it runs like this:
as §4

The target of series [10] is Sphingosine 1-phosphate receptor 3 (Homo sapiens, UniProt Q99500). Description: Agonist activity at human S1P3 expressed in CHO-K1 cells coexpressing Gq/i5 assessed as intracellular calcium release by fluorimetry. The class given is functional, cell-based. In short, it runs like this:
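CHO-K1 cells expressing the human S1P receptor subtype plus chimeric Gq/i5; Ca2+ mobilization measured; efficacy relative to S1P at 0.20 μM; compounds not reaching >10% of control activity reported as > highest concentration tested.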

Chain of Sphingosine 1-phosphate receptor 3 (Q99500 whole entry): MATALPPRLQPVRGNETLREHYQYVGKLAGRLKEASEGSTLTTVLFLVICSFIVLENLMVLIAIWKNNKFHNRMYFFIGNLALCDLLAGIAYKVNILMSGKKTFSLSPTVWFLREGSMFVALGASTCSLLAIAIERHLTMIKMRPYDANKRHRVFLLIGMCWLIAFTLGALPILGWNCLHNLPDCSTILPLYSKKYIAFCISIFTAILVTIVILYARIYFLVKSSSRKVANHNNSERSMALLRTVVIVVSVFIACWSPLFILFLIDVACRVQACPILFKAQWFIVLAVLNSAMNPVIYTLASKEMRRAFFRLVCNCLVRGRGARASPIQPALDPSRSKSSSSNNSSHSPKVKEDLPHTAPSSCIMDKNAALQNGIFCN

On to `COc1ccccc1C(=O)NC(=O)Nc1ccc(N2CCCCC2)c(Cl)c1`, for which the EC50 in series [1] came to 230 nM. For the same compound, the Efficacy in [2] amounted to 120%. Moreover, the solubility in series [3] was 3.6 µg/mL (≈ 9.28 µM); in [4], less than 1 µg/mL; in series [5], 8.5 µg/mL (≈ 21.9 µM). Moreover, in series [6], the apparent permeability (Papp) is less than 1 ×10⁻⁶ cm/s. Besides, the microsomal CLint in series [7] is 36 µL/min/mg.
`COc1ccccc1C(=O)NC(=O)Nc1ccc(-c2nccs2)c(C(F)(F)F)c1` showed a concentration at 24 h in [8] of 1 ng/mL. Moreover, the EC50 in series [1] turned out to be 38 nM. In addition, the Efficacy in [2] was determined as 130%. For the same compound, the solubility in [3] is 1.1 µg/mL (≈ 2.61 µM); in series [4], less than 1 µg/mL; in series [5], 12 µg/mL (≈ 28.5 µM). For the same compound, in series [6], the Papp worked out at 12 ×10⁻⁶ cm/s. In addition, the efflux ratio in series [9] amounted to 1.4. Moreover, the microsomal CLint in [7] is 33 µL/min/mg. Also, the Activity with Rattus norvegicus is -18%.
`COc1ccccc1C(=O)NC(=O)Nc1ccc(-c2ccccc2)c(C(C)C)c1`: the concentration at 24 h in series [8] was found to be 7 ng/mL. The EC50 in [1] was found to be 5.4 nM. The Efficacy in series [2] came to 120%. The solubility in series [3] is less than 1 µg/mL; in series [4], less than 1 µg/mL; in series [5] it was 24 µg/mL (≈ 61.8 µM). The Papp in [6] stood at 1.2 ×10⁻⁶ cm/s. Also, the efflux ratio in series [9] came out at 1. Moreover, the microsomal CLint in series [7] is less than 14 µL/min/mg. Also, the Activity in the series on Rattus norvegicus is recorded as 3%.
The compound `COc1ccccc1C(=O)NC(=O)Nc1ccc(-c2ccccc2)c(C(F)(F)F)c1` registered a concentration at 24 h in series [8] of 4.9 ng/mL. Further, in [1], the EC50 amounted to 68 nM. In addition, in series [2], the Efficacy worked out at 110%. Besides, the solubility in series [3] is less than 1 µg/mL; in [4], less than 1 µg/mL; in [5], 23 µg/mL (≈ 55.5 µM). Also, in series [6], the apparent permeability coefficient (Papp) is less than 1 ×10⁻⁶ cm/s. Moreover, the microsomal CLint in series [7] is 15 µL/min/mg. The Activity in the series with Rattus norvegicus is -20%.
`COc1ccccc1C(=O)NC(=O)Nc1ccc(N2CCCCC2)c(C(F)(F)F)c1`: the EC50 in [1] is 13 nM. In addition, in series [2], the Efficacy turned out to be 120%. For the same compound, the solubility in series [3] was 3 µg/mL (≈ 7.12 µM); in series [4] it was less than 1 µg/mL; in [5], 4.1 µg/mL (≈ 9.73 µM). In addition, the apparent permeability (Papp) in series [6] is less than 1 ×10⁻⁶ cm/s. For the same compound, the microsomal CLint in series [7] came to 26 µL/min/mg.
As for `COc1ccccc1C(=O)NC(=O)Nc1ccc(C(C)C)c(C(F)(F)F)c1`, in the series on Plasma, the Cp result is reported as “BLD”. Besides, the EC50 in series [1] was determined as 14 nM. Further, the Efficacy in series [2] was 110%. Besides, the results for the solubility in series [3], in [4] and in series [5] were less than 1 µg/mL, less than 1 µg/mL and 6.9 µg/mL (≈ 18.1 µM), respectively. Also, the Papp in series [6] is 2.1 ×10⁻⁶ cm/s. For the same compound, the efflux ratio in [9] was determined as 1. In addition, the microsomal CLint in series [7] is less than 14 µL/min/mg. For the same compound, in the series with Rattus norvegicus, the Activity was -16%.
`COc1ccccc1C(=O)NC(=O)Nc1ccc(OCC(F)(F)F)c(C(F)(F)F)c1` showed a concentration at 24 h in series [8] of 1 ng/mL. In addition, the EC50 in series [1] came to 6.8 nM. In addition, the Efficacy in series [2] came to 83%. The solubility in series [3] was less than 1 µg/mL; in [4], less than 1 µg/mL; in series [5] it was 2.2 µg/mL (≈ 5.04 µM). Moreover, in [6], the Papp was less than 1 ×10⁻⁶ cm/s. In addition, the microsomal CLint in series [7] amounted to 25 µL/min/mg. Further, in the series with Rattus norvegicus, the Activity is recorded as 4%.
Take `COc1ccccc1C(=O)NC(=O)Nc1ccc(-c2ccccn2)c(C(F)(F)F)c1`: in series [8], the concentration at 24 h was determined as 13 ng/mL. For the same compound, the EC50 in [1] stood at 13 nM. The Efficacy in [2] is 110%. In addition, the values for the solubility in [3], in series [4] and in [5] were 28 µg/mL (≈ 67.4 µM), 19 µg/mL (≈ 45.7 µM) and 8.5 µg/mL (≈ 20.5 µM), respectively. Besides, the Papp in [6] came out at 7.4 ×10⁻⁶ cm/s. Besides, in series [9], the efflux ratio amounted to 1.1. The microsomal CLint in [7] is 15 µL/min/mg. For the same compound, in the series with Rattus norvegicus, the Activity is on record as -14%.
`COc1ccccc1C(=O)NC(=S)Nc1ccc(N2CCCCC2)c(Cl)c1`: the concentration giving a half-maximal response (EC50) in series [10] is greater than 25000 nM; in series [1] it was 430 nM. Besides, in series [2], the Efficacy stood at 87%. The solubility in series [3] was less than 1 µg/mL; in [4], less than 1 µg/mL; in series [5], 27 µg/mL (≈ 66.8 µM). The Papp in [6] stood at 1.8 ×10⁻⁶ cm/s. Also, in series [9], the efflux ratio was 1. In addition, the microsomal CLint in series [7] worked out at 29 µL/min/mg.

The term EC50 denotes the concentration at which the effect is half-maximal. The term solubility denotes the concentration that dissolves in the medium under given conditions. What is called Papp is the rate of passage across a membrane or cell layer, normalised by area and donor concentration. The term efflux ratio denotes a quotient of directional permeabilities that is used to spot active efflux.

The values are drawn from ChEMBL document CHEMBL2016555, “4-Methoxy-N-[2-(trifluoromethyl)biphenyl-4-ylcarbamoyl]nicotinamide: A Potent and Selective Agonist of S1P1” (ACS Med Chem Lett, 2011).
